Experiment [1] has as its system Friend leukemia cell line. Briefly: Tested […] for the inhibition of proliferation of friend leukemic cells. The conditions noted are these: Mus musculus. The experiment is classed as functional. In short, it runs like this:
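MEL DS19 murine erythroleukemia (Friend) cells, log phase, kept in DMEM with 10% FBS and penicillin/streptomycin at 37 °C in 5% CO2. Seeded at 4 × 10⁴ cells/well with serial compound dilutions; screened at 10 and 50 µM, then dose-response. DMSO at 0.1% in controls. Cells counted by Casy counter after 72 h. Proliferation given as percent of solvent control.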

In experiment [2] the target is T1, Histone deacetylase HD2 (Zea mays, UniProt Q94F81).
T1 sequence (Q94F81 whole entry): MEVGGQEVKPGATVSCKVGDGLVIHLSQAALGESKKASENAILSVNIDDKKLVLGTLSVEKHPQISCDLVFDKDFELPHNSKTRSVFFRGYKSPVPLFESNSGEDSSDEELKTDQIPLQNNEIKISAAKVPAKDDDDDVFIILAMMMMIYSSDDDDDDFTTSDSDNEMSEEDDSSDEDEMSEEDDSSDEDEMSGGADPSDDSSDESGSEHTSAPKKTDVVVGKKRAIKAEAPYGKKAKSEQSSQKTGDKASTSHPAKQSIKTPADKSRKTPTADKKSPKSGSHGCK
The experiment in a line: Inhibition of in vitro enzyme activity measured in a highly purified maize Histone deacetylase 2 preparation.

For experiment [3], the target named is Histone deacetylase. Briefly: Inhibition of in vitro enzyme activity measured in partially purified rat liver Histone deacetylase preparation. The experiment is classed as tissue-based.

Each structure is given as a SMILES string. pIC50: −log10 of the molar value.

Broadly, the pIC50 is −log10 of the IC50, conventionally taken in molar units. Low values mean a high IC50, high ones a low IC50. The term IC50 denotes the midpoint of a concentration-inhibition curve. A higher IC50 goes with lower potency.

Consider `O=C(CCCCCCC(=O)N[C@H](Cc1ccccc1)C(=O)NCCc1ccccc1)NO`, for which the pIC50 was 4.12 in experiment [1] and 6.47 in experiment [2]. For the same molecule, the IC50 in experiment [3] is 390 nM.

In the case of `COC(=O)[C@H](Cc1cccc2ccccc12)NC(=O)CCCCCCC(=O)NO`, the negative-log IC50 (pIC50) in experiment [1] was 4.66; in experiment [2], 6.44. Besides, in experiment [3], the IC50 is listed as 130 nM.

On to `O=C(CCCCCCC(=O)N[C@@H](Cc1ccccc1)C(=O)NCc1ccccc1)NO`, for which the figures for the pIC50 in experiment [1] and in experiment [2] were 4.16 and 6.85, respectively. The IC50 in experiment [3] came to 460 nM.

`O=C(CCCCCCC(=O)NO)NO` [SUBEROHYDROXAMIC ACID] gave a negative logarithm of the IC50 (pIC50) in experiment [2] of 6.49. In experiment [3], the IC50 stood at 1150 nM.

With `COC(=O)[C@H](Cc1ccc(-c2ccccc2)cc1)NC(=O)CCCCCCC(=O)NO`, the negative-log IC50 (pIC50) is 6.08 in experiment [1] and 6.68 in experiment [2]. Moreover, the IC50 in experiment [3] is recorded as 290 nM.

With `COC(=O)[C@H](Cc1c[nH]c2ccccc12)NC(=O)CCCCCCC(=O)NO`, the figures for the pIC50 in experiment [1] and in experiment [2] were 4.89 and 6.92, respectively. In experiment [3], this molecule yielded an IC50 of 320 nM.

As to `O=C(CCCCCCC(=O)N[C@@H](Cc1ccccc1)C(=O)NCCc1ccccc1)NO`, the results for the pIC50 in experiment [1] and in experiment [2] were 4.14 and 6.48, respectively. In addition, in experiment [3], the IC50 is 260 nM.

Turning to `COC(=O)[C@@H](NC(=O)CCCCCCC(=O)NO)C(C)C`, the pIC50 in experiment [1] was 5.21; in experiment [2], 6.05. This molecule gave an IC50 in experiment [3] of 380 nM.

As for `COC(=O)[C@H](Cc1cccs1)NC(=O)CCCCCCC(=O)NO`, the pIC50 in experiment [1] was 5.23; in experiment [2], 6.15. Also, in experiment [3], the IC50 turned out to be 410 nM.

In the case of `O=C(CCCCCCC(=O)N[C@@H](Cc1ccccc1)C(=O)N1CCCC1)NO`, the pIC50 in experiment [1] is under 4.00; in experiment [2], 6.28. In experiment [3], this molecule showed an IC50 of 330 nM.

Consider `O=C(CCCCCCC(=O)Nc1ccccc1)NO` [VORINOSTAT], for which the pIC50 in experiment [1] and in experiment [2] was 6.00 each time.

Turning to `COC(=O)[C@H](Cc1ccc([N+](=O)[O-])cc1)NC(=O)CCCCCCC(=O)NO`, the figures for the pIC50 in experiment [1] and in experiment [2] were 4.46 and 6.07, respectively. In experiment [3], this molecule displayed an IC50 of 1340 nM.

For the molecule `O=C(CCCCCCC(=O)N[C@@H](Cc1ccccc1)C(=O)Nc1ccccc1)NO`, the negative logarithm of the IC50 (pIC50) in experiment [1] was 4.82. This molecule also returned an IC50 in experiment [3] of 790 nM.

For the molecule `O=C(CCCCCCC(=O)N[C@@H](Cc1cccc2ccccc12)C(=O)NCCc1ccccc1)NO`, the pIC50 in experiment [1] was 4.82; in experiment [2], 7.46. The molecule also gave an IC50 in experiment [3] of 310 nM.

`COC(=O)[C@H](Cc1ccccc1)NC(=O)CCCCCCC(=O)NO`: the values for the pIC50 in experiment [1] and in experiment [2] were 4.82 and 6.30, respectively. In experiment [3], this molecule displayed an IC50 of 800 nM.

Consider `COC(=O)[C@H](Cc1ccc2ccccc2c1)NC(=O)CCCCCCC(=O)NO`, for which the pIC50 in experiment [1] was 5.28; in experiment [2] it was 7.40. Moreover, the IC50 in experiment [3] stood at 510 nM.

As to `O=C(CCCCCCC(=O)N[C@H](Cc1ccccc1)C(=O)O)NO`, the pIC50 was under 4.00 in experiment [1] and 6.12 in experiment [2]. Also, the IC50 in experiment [3] is on record as 1540 nM.

Turning to `NC(=O)[C@H](Cc1ccccc1)NC(=O)CCCCCCC(=O)NO`, the results for the pIC50 in experiment [1] and in experiment [2] were 4.19 and 5.96, respectively. The IC50 in experiment [3] was 840 nM.

As to `COC(=O)[C@@H](Cc1ccccc1)NC(=O)CCCCCCC(=O)NO`, the pIC50 in experiment [1] is 4.55; in experiment [2] it was 6.12. Besides, the concentration for half-maximal inhibition (IC50) in experiment [3] is 880 nM.

With `CC(/C=C/C(=O)NO)=C\[C@@H](C)C(=O)c1ccc(N(C)C)cc1` [TRICHOSTATIN], the pIC50 in experiment [1] is 7.40.

`COC(=O)[C@H](Cc1ccc(OC)cc1)NC(=O)CCCCCCC(=O)NO`: the pIC50 was 4.96 in experiment [1] and 6.60 in experiment [2]. The molecule also yielded an IC50 in experiment [3] of 800 nM.

Consider `O=C(CCCCCCC(=O)N[C@@H](Cc1ccccc1)C(=O)NCCCc1ccccc1)NO`, for which the pIC50 in experiment [1] was 4.24; in experiment [2], 6.42. This molecule gave an IC50 in experiment [3] of 1010 nM.

Source of the values: ChEMBL document CHEMBL1135519, “Structure-activity relationships on phenylalanine-containing inhibitors of histone deacetylase: in vitro enzyme inhibition, induction of differentiation, and inhibition of proliferation in Friend leukemic cells” (J Med Chem, 2002).
